According to ChEMBL document CHEMBL3232993, “Design, synthesis, and structure-activity relationship of a novel series of GluN2C-selective potentiators” (J Med Chem, 2014):

Assays:
[1] = target: T1, Ionotropic glutamate receptor NMDA 1/2D (Rattus norvegicus) (UniProt P35439+Q62645); test: Potentiation of rat recombinant GluN1/GluN2D expressed in Xenopus laevis oocytes assessed as increase in glutamate/glycine-induced current response at 30 uM by two-electrode voltage clamp technique relative to control; type: cell-based
In short: (§1)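 Two-electrode voltage clamp at −40 mV on Xenopus oocytes coexpressing GluN1 with GluN2A, 2B, 2C or 2D. […] Compounds came from 20 mM DMSO stocks, with 0.05–0.5% final DMSO. Some GluN2A oocytes were injected with K-BAPTA to limit current run-up. Recording solution was pH 7.4, 23 °C.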

[2] = target: T2, Glutamate NMDA receptor; Grin1/Grin2c (Rattus norvegicus) (UniProt P35439+Q00961); test: Potentiation of rat recombinant GluN1/GluN2C expressed in Xenopus laevis oocytes assessed as increase in glutamate/glycine-induced current response at 100 uM by two-electrode voltage clamp technique relative to control; type: cell-based; in short: as §1
[3] = target: T3, Glutamate NMDA receptor; Grin1/Grin2b (Rattus norvegicus) (UniProt P35439+Q00960); test: Potentiation of rat recombinant GluN1/GluN2B expressed in Xenopus laevis oocytes assessed as increase in glutamate/glycine-induced current response at 30 uM by two-electrode voltage clamp technique relative to control; type: cell-based; in short: as §1
[4] = target: Glutamate NMDA receptor; Grin1/Grin2c (Rattus norvegicus, UniProt P35439+Q00961); test: Potentiation of rat recombinant GluN1/GluN2C expressed in Xenopus laevis oocytes assessed as increase in glutamate/glycine-induced current response by two-electrode voltage clamp technique relative to control; type: cell-based
[5] = target: T4, Glutamate NMDA receptor; Grin1/Grin2a (Rattus norvegicus) (UniProt P35439+Q00959); test: Potentiation of rat recombinant GluN1/GluN2A expressed in Xenopus laevis oocytes assessed as increase in glutamate/glycine-induced current response at 30 uM by two-electrode voltage clamp technique relative to control; type: cell-based; in short: as §1
[6] = target: T2, Glutamate NMDA receptor; Grin1/Grin2c (Rattus norvegicus); test: Potentiation of rat recombinant GluN1/GluN2C expressed in Xenopus laevis oocytes assessed as increase in glutamate/glycine-induced current response at 30 uM by two-electrode voltage clamp technique relative to control; type: cell-based; in short: as §1
[7] = target: T3, Glutamate NMDA receptor; Grin1/Grin2b (Rattus norvegicus); test: Activity at rat recombinant GluN1/GluN2B expressed in Xenopus laevis oocytes assessed as current response at 100 uM relative to control
[8] = target: T4, Glutamate NMDA receptor; Grin1/Grin2a (Rattus norvegicus); test: Activity at rat recombinant GluN1/GluN2A expressed in Xenopus laevis oocytes assessed as current response at 100 uM relative to control
[9] = target: T1, Ionotropic glutamate receptor NMDA 1/2D (Rattus norvegicus); test: Activity at rat recombinant GluN1/GluN2D expressed in Xenopus laevis oocytes assessed as current response at 100 uM relative to control

Row | SMILES | Activity [1] | max activation [2] | Activity [3] | EC50 [4] | Activity [5] | Activity [6] | max activation [6] | residual activity [7] | residual activity [8] | residual activity [9]
1 | COC(=O)c1ccc(C2C(C(=O)C(C)C)=C(O)C(=O)N2CCc2c[nH]c3ccccc23)cc1 (stereo unspecified) | 89% | 119% | 87% | 61 µM | 95% | – | – | – | – | –
2 | COC(=O)c1ccc(C2C(C(=O)c3cccc(F)c3)=C(O)C(=O)N2CCc2c[nH]c3ccccc23)cc1 (stereo unspecified) | 78% | – | 83% | 11 µM | 98% | 133% | 136% | – | – | –
3 | COC(=O)c1ccc(C2C(C(=O)c3cccc(Cl)c3)=C(O)C(=O)N2CCc2c[nH]c3ccccc23)cc1 (stereo unspecified) | 83% | – | 83% | 8.7 µM | 107% | 145% | 145% | – | – | –
4 | COC(=O)c1ccc(C2C(C(=O)c3ccncc3)=C(O)C(=O)N2CCc2c[nH]c3ccccc23)cc1 (stereo unspecified) | 84% | – | 87% | 8.9 µM | 92% | 186% | 196% | – | – | –
5 | COC(=O)c1ccc(C2C(C(=O)c3cccnc3)=C(O)C(=O)N2CCc2c[nH]c3cc(Cl)ccc23)cc1 (stereo unspecified) | 86% | – | 66% | 8.5 µM | 93% | 170% | 204% | – | – | –
6 | COC(=O)c1ccc(C2C(C(=O)c3cccc(C)c3)=C(O)C(=O)N2CCc2c[nH]c3ccccc23)cc1 (stereo unspecified) | 84% | – | 90% | 16 µM | 97% | 122% | 131% | – | – | –
7 | COC(=O)c1ccc(C2C(C(C)=O)=C(OC)C(=O)N2CCc2c[nH]c3ccccc23)cc1 (stereo unspecified) | 82% | – | 91% | 37 µM | 109% | 127% | 163% | – | – | –
8 | COC(=O)c1ccc(C2C(C(C)=O)=C(O)C(=O)N2CCc2c[nH]c3ccccc23)c(C)c1 (stereo unspecified) | 85% | – | 95% | 35 µM | 101% | 129% | 165% | – | – | –
9 | CCC(=O)C1=C(O)C(=O)N(CCc2c[nH]c3ccccc23)C1c1ccc(C(=O)OC)cc1 (stereo unspecified) | 78% | – | 77% | 24 µM | 85% | 160% | 204% | – | – | –
10 | COC(=O)c1ccc(C2C(C(=O)c3cccnc3)=C(O)C(=O)N2CCc2c[nH]c3cc(F)ccc23)cc1 (stereo unspecified) | 82% | – | 64% | 13 µM | 94% | 163% | 167% | – | – | –
11 | COC(=O)c1ccc(C2C(C(=O)c3cccnc3)=C(O)C(=O)N2CCc2c[nH]c3c(F)cccc23)cc1 (stereo unspecified) | 86% | – | 84% | 18 µM | 105% | 161% | 191% | – | – | –
12 | COC(=O)c1ccc(C2C(C(=O)c3cccnc3)=C(O)C(=O)N2CCc2c[nH]c3cc(OC)ccc23)cc1 (stereo unspecified) | 85% | – | 98% | 8 µM | 84% | 194% | 204% | – | – | –
13 | COC(=O)c1ccc(C2C(C(C)=O)=C(O)C(=O)N2CCc2c[nH]c3ccccc23)cc1O (stereo unspecified) | 90% | – | 79% | 29 µM | 81% | 123% | 151% | – | – | –
14 | CCOC(=O)c1ccc(C2C(C(C)=O)=C(O)C(=O)N2CCc2c[nH]c3ccccc23)c(O)c1 (stereo unspecified) | 88% | – | 100% | 40 µM | 110% | 145% | 194% | – | – | –
15 | COC(=O)c1ccc(C2C(C(C)=O)=C(O)C(=O)N2CCc2c[nH]c3c(C)cccc23)cc1 (stereo unspecified) | 92% | – | 81% | 25 µM | 98% | 121% | 139% | – | – | –
16 | CCOC(=O)c1ccc(C2C(C(=O)c3ccncc3)=C(O)C(=O)N2CCc2c[nH]c3ccccc23)cc1 (stereo unspecified) | 86% | – | 91% | 9.7 µM | 109% | 223% | 245% | – | – | –
17 | COC(=O)c1ccc(C2C(C(=O)c3cccnc3)=C(O)C(=O)N2CCc2c[nH]c3ccccc23)cc1 (stereo unspecified) | 78% | – | 76% | 12 µM | 97% | 180% | 201% | – | – | –
18 | CCOC(=O)c1ccc(C2C(C(C)=O)=C(O)C(=O)N2CCc2c[nH]c3ccccc23)cc1 (stereo unspecified) | 91% | – | 83% | 15 µM | 104% | 201% | 237% | – | – | –
19 | COC(=O)c1ccc(C2C(C(C)=O)=C(O)C(=O)N2CCc2c[nH]c3ccccc23)c(Cl)c1 (stereo unspecified) | 90% | – | 87% | 36 µM | 103% | 139% | 191% | – | – | –
20 | COC(=O)c1ccc(C2C(C(C)=O)=C(OC(C)=O)C(=O)N2CCc2c[nH]c3ccccc23)cc1 (stereo unspecified) | 92% | – | 90% | 52 µM | 95% | 120% | 173% | – | – | –
21 | COC(=O)c1ccc(C2C(C(C)=O)=C(O)C(=O)N2CCc2c[nH]c3ccccc23)c(F)c1 (stereo unspecified) | 91% | – | 96% | 37 µM | 93% | 123% | 155% | – | – | –
22 | CCCC(=O)OC1=C(C(C)=O)C(c2ccc(C(=O)OC)cc2)N(CCc2c(C)[nH]c3ccccc23)C1=O (stereo unspecified) | 93% | – | 93% | 17 µM | 112% | 186% | 184% | – | – | –
23 | COC(=O)c1ccc(C2C(C(=O)c3cccnc3)=C(O)C(=O)N2CCc2c(C)[nH]c3ccccc23)cc1 (stereo unspecified) | 82% | – | 77% | 13 µM | 82% | 174% | 204% | – | – | –
24 | COC(=O)c1ccc(C2C(C(=O)c3cccc(O)c3)=C(O)C(=O)N2CCc2c[nH]c3ccccc23)cc1 (stereo unspecified) | 69% | – | 65% | 7 µM | 89% | 169% | 176% | 42% | 76% | 48%
25 | COC(=O)c1ccc(C2C(C(=O)C(C)(C)C)=C(O)C(=O)N2CCc2c[nH]c3ccccc23)cc1 (stereo unspecified) | 79% | – | 93% | 52 µM | 87% | 129% | 187% | – | – | –
26 | C=CC(=O)OC1=C(C(C)=O)C(c2ccc(C(=O)OC)cc2)N(CCc2c(C)[nH]c3ccccc23)C1=O (stereo unspecified) | 100% | – | 104% | 105 µM | 106% | 125% | 208% | – | – | –
27 | COC(=O)c1ccc(C2C(C(=O)c3cccnc3)=C(O)C(=O)N2CCc2c[nH]c3cc(C)ccc23)cc1 (stereo unspecified) | 86% | – | 82% | 4.3 µM | 103% | 219% | 218% | – | – | –
28 | CCOC(=O)c1ccc(C2C(C(=O)c3cccnc3)=C(O)C(=O)N2CCc2c[nH]c3ccccc23)cc1 (stereo unspecified) | 83% | – | 71% | 8.2 µM | 97% | 201% | 207% | – | – | –
29 | COC(=O)c1ccc(C2C(C(C)=O)=C(O)C(=O)N2CCc2c[nH]c3ccccc23)c(O)c1 (stereo unspecified) | 88% | – | 86% | 15 µM | 107% | 173% | 202% | – | – | –
